Experimental data taken from article PMC12467390 (ACS infectious diseases, 2025).
Values after ≈ are worked out from the molar mass of the structure shown. Where two headings read alike, the source gives them in different places.

Assays:
[1] = biological target: 4-hydroxybenzoate-3-monooxygenase (PHBH) (Pseudomonas fluorescens, UniProt P00438); experiment: PHBH NADPH consumption assay; assay type: biochemical
Method in brief: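 PHBH came from a codon-optimized pobA gene expressed in E. coli: grown at 37 °C in LB with kanamycin, induced with 1 mM IPTG at 15 °C for 12–15 h. It was purified by imidazole elution at pH 8.0 and dialyzed overnight. Activity was measured with para-hydroxybenzoic acid as substrate, following NADPH consumption at A340. Time-dependence was assessed by pre-incubating inhibitor with enzyme for varying times before starting the reaction.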

Tet50 = Tet50 (Unknown prokaryotic organism, UniProt A0A059WYP6); experiment: Steady-state TC consumption assay; assay type: biochemical; conditions: for Apparent decay constant of IC50 versus pre-incubation time: Tet50
Sequence of Tet50 (A0A059WYP6 whole entry): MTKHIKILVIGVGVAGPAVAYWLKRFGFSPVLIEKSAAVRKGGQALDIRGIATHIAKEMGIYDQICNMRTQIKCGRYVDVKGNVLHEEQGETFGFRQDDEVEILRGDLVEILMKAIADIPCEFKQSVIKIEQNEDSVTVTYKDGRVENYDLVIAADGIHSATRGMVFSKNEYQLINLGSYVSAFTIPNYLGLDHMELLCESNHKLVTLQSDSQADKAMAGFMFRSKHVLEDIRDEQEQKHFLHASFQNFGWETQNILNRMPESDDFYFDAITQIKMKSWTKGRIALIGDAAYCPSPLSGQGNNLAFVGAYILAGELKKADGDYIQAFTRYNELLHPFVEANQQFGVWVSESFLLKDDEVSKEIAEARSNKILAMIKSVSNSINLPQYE

TetX7 [2] = experiment: Steady-state TC consumption assay; assay type: biochemical; conditions: dark; for Apparent IC50 Values, TetX7: no pre-incubation, none detected = no inhibition up to 2.5 mM; for Time-dependence of TetX7 inhibition: pre-incubation 0-240 min
TetX6 = TetX6 (Chryseobacterium oncorhynchi, UniProt A0A316WTJ0); assay type: biochemical; conditions: dark; no pre-incubation; none detected = no inhibition up to 2.5 mM
[3] = test system: E. coli DH5αZ1 expressing TetX7 from pZE24; experiment: MIC by broth microdilution, TetX7::pZE24; assay type: cell-based; conditions: for MIC, TetX7, + TC: presence of 8 μg/mL TC
[4] = test system: E. coli DH5αZ1 empty vector (pZE24); experiment: MIC by broth microdilution, empty vector control; assay type: cell-based; conditions: for MIC: Escherichia coli; for MIC, Empty, + TC: presence of 8 μg/mL TC
[5] = test system: E. coli DH5αZ1 expressing Tet50 from pZE24; experiment: MIC by broth microdilution, Tet50::pZE24; assay type: cell-based; conditions: Escherichia coli, read-out: MIC, Tet50, − TC
TetX7 [6] = experiment: Reversibility of TetX7 inhibition by exhaustive dialysis; assay type: biochemical; conditions: 60 min pre-incubation in the dark; dialysis at 4 °C
[7] = test system: E. coli DH5αZ1 expressing TetX7 or Tet50; conditions: TC at 8 μg/mL; resistant strains; ref [28],[30],[31]; cited from earlier work
[8] = test system: E. coli DH5αZ1 expressing TetX7 from pZE24; conditions: aTC alone, ref [28],[30],[31]; cited from earlier work
[9] = test system: E. coli DH5αZ1 empty vector (pZE24); conditions: aTC alone; empty vector control; ref [28],[30],[31]; cited from earlier work
[10] = test system: E. coli DH5αZ1 expressing Tet50 from pZE24; conditions: aTC alone, ref [28],[30],[31]; cited from earlier work
[11] = dark, compounds 1 and 2 up to 2.5 mM
[12] = shielded from light, pre-incubation 0-240 min

Sequence of 4-hydroxybenzoate-3-monooxygenase (PHBH) (P00438 whole entry): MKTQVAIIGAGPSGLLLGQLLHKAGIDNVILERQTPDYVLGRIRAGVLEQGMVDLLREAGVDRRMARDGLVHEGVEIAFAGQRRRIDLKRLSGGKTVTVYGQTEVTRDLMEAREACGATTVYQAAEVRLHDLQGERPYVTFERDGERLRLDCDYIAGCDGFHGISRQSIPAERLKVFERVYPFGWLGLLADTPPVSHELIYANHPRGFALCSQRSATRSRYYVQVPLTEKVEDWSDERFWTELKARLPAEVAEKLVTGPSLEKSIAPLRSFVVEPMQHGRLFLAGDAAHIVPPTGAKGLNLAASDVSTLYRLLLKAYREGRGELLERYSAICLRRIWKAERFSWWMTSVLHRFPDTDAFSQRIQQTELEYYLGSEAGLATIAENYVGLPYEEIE

| Compound | Inhibition of PHBH [1, 11] | Time-dependence of Tet50 inhibition (Tet50; blue light irradiation) | MIC, TetX7, + TC [3] | Time-dependence of Tet50 inhibition (Tet50; [12]) | MIC, Empty, + TC [4] | Time-dependence of TetX7 inhibition (TetX7 [2]) | also measured |
| --- | --- | --- | --- | --- | --- | --- | --- |
| CC1(NCc2ccccc2)CC1 [Compound 1, N-(1-methyl)cyclopropylbenzylamine] | no inhibition | inhibit Tet50 in a time-dependent manner |  |  |  |  | Inhibition of PHBH ([1]; blue light irradiation): potent time-dependent and dose-dependent inhibition; Apparent IC50 Values, TetX7 (TetX7 [2]): none detected^a; Apparent IC50 Values, TetX6 (TetX6): none detected^a |
| C#CCN(C)Cc1ccccc1 [Compound 2, N-methyl-N-benzyl-propargylamine] | no inhibition | inhibit Tet50 in a time-dependent manner |  |  |  |  | Inhibition of PHBH ([1]; blue light irradiation): potent time-dependent and dose-dependent inhibition; Apparent IC50 Values, TetX7 (TetX7 [2]): none detected^a; Apparent IC50 Values, TetX6 (TetX6): none detected^a |
| Cc1c2c(c(O)c3c(O)c(CNC4(C)CC4)ccc13)C(=O)[C@]1(O)C(=O)C(C(N)=O)=C(O)[C@@H](N(C)C)[C@@H]1C2.Cl [Compound 3, (4S,4aS,12aS)-4-(dimethylamino)-3,10,11,12a-tetrahydroxy-6-methyl-9-(((1-methylcyclopropyl)amino)methyl)-1,12-dioxo-1,4,4a,5,12,12a-hexahydrotetracene-2-carboxamide hydrochloride] | Inhibition was detected |  | 8 µg/mL | clear decrease in the apparent IC50 value correlating to longer enzyme–inhibitor pre-incubation times | <1 µg/mL | did not observe any time-dependence | Time-dependence of PHBH inhibition ([1]; dark): time-dependence was observed; Apparent decay constant of IC50 versus pre-incubation time (Tet50; blue light irradiation): 0.9 ± 0.3 min⁻¹; MIC ([4]; read-out: MIC, Empty, − TC): 32 µg/mL |
| C#CCNCc1ccc2c(C)c3c(c(O)c2c1O)C(=O)[C@]1(O)C(=O)C(C(N)=O)=C(O)[C@@H](N(C)C)[C@@H]1C3.Cl [Compound 4, (4S,4aS,12aS)-4-(dimethylamino)-3,10,11,12a-tetrahydroxy-6-methyl-1,12-dioxo-9-((prop-2-yn-1-ylamino)methyl)-1,4,4a,5,12,12a-hexahydrotetracene-2-carboxamide hydrochloride] | Inhibition was detected | slower time-dependent inactivation | 2 µg/mL | clear decrease in the apparent IC50 value correlating to longer enzyme–inhibitor pre-incubation times | <1 µg/mL | did not observe any time-dependence | Time-dependence of PHBH inhibition ([1]; dark): time-dependence was observed; MIC [5]: 32 µg/mL; MIC ([4]; read-out: MIC, Empty, − TC): 32 µg/mL |
| C#CCN(C)Cc1ccc2c(C)c3c(c(O)c2c1O)C(=O)[C@]1(O)C(=O)C(C(N)=O)=C(O)[C@@H](N(C)C)[C@@H]1C3 [Compound 5, (4S,4aS,12aS)-4-(dimethylamino)-3,10,11,12a-tetrahydroxy-6-methyl-9-((methyl(prop-2-yn-1-yl)amino)methyl)-1,12-dioxo-1,4,4a,5,12,12a-hexahydrotetracene-2-carboxamide] |  | time- and light- dependent irreversible inactivation of Tet50 | 2 µg/mL | clear decrease in the apparent IC50 value correlating to longer enzyme–inhibitor pre-incubation times | <1 µg/mL | did not observe any time-dependence | MIC ([3]; Escherichia coli, read-out: MIC, TetX7, − TC): 64 µg/mL (≈ 126 µM); TetX7 activity after exhaustive dialysis versus before (TetX7 [6]): reversed upon exhaustive dialysis; Apparent decay constant of IC50 versus pre-incubation time (Tet50; blue light irradiation): 0.5 ± 0.1 min⁻¹ |
| CN(C)[C@@H]1C(O)=C(C(N)=O)C(=O)[C@@]2(O)C(O)=C3C(=O)c4c(O)cccc4[C@@](C)(O)[C@H]3C[C@@H]12 [TC, tetracycline, reference compound] |  |  |  |  |  |  | MIC ([4]; read-out: MIC of TC): 1 µg/mL |
| Cc1c2c(c(O)c3c(O)cccc13)C(=O)[C@]1(O)C(=O)C(C(N)=O)=C(O)[C@@H](N(C)C)[C@@H]1C2 [aTC, anhydrotetracycline] | Inhibition was detected | time-dependent inhibition |  | not time-dependent |  | did not observe any time-dependence | Inhibitor concentration that rescues growth inhibitory activity of TC [7]: ≥ 2 µg/mL; MIC of aTC [8]: 8 µg/mL; MIC of aTC [9]: 4 µg/mL; MIC of aTC [10]: 8 µg/mL |
